Measured values taken from ChEMBL document CHEMBL1122071, “Avermectin acyl derivatives with anthelmintic activity” (1982).

Experiments:
Format in all cases: functional
[1] = test system: Trichostrongylus colubriformis; test: Anthelmintic efficacy against Trichostrongylus colubriformis (T.c) in sheep at dose of 0.1 mg/kg administered subcutaneously; details: route subcutaneous
Outline: (§1)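 Experimentally infected lambs carrying mixed nematode species each received 0.1 mg/kg by subcutaneous injection, one sheep per treatment. An untreated infected group of 6 lambs served as comparison, with worm burdens given as the geometric mean number of worms per lamb. Efficacy was scored for each parasite species.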

Cooperia curticei [2] = test: Anthelmintic efficacy against immature (EL4) Cooperia curticei. in sheep at dose of 0.1 mg/kg administered subcutaneously; details: route subcutaneous
Trichostrongylus axei [3] = test: Anthelmintic efficacy against Trichostrongylus axei (T.a) in sheep at dose of 0.1 mg/kg administered subcutaneously; 60-89; details: route subcutaneous; outline: as §1
[4] = test system: Oesophagostomum columbianum; test: Anthelmintic efficacy against Oseophagostomum columbianum (Oe. c) in sheep at dose of 0.1 mg/kg administered subcutaneously; details: route subcutaneous; outline: as §1
Haemonchus contortus [5] = test: Anthelmintic efficacy against adult Haemonchus contortus (H.c) in sheep at dose of 0.1 mg/kg administered subcutaneously; details: route subcutaneous; outline: as §1
[6] = test system: Trichostrongylus colubriformis; test: Minimal dose necessary to eliminate > 83% of Trichostrongylus colubriformis infection in gerbils
Cooperia curticei [7] = test: Anthelmintic efficacy against adult Cooperia curticei. in sheep at dose of 0.1 mg/kg administered subcutaneously; details: route subcutaneous
Haemonchus contortus [8] = test: Anthelmintic efficacy against adult Haemonchus contortus (H.c) in sheep at dose of 0.25 mg/kg administered orally; details: route oral
Outline: (§2)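 Lambs experimentally infected with mixed gastrointestinal nematodes (H. contortus, O. circumcincta, T. axei, T. colubriformis, C. oncophora, Oe. columbianum) were dosed orally, 1–3 sheep per dose. An untreated infected group of 6 was included, with worm burdens given as the geometric mean number of worms per lamb. Efficacy was scored against adult and, where listed, EL4 stages.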

Trichostrongylus axei [9] = test: Anthelmintic efficacy against Trichostrongylus axei (T.a) in sheep at dose of 0.25 mg/kg administered orally; details: route oral; outline: as §2
[10] = test system: Oesophagostomum columbianum; test: Anthelmintic efficacy against Oseophagostomum columbianum (Oe. c) in sheep at dose of 0.25 mg/kg administered orally; details: route oral; outline: as §2
[11] = test system: Teladorsagia circumcincta; test: Anthelmintic efficacy against adult (EL4) Ostertagia circumcincta (O. c) in sheep at dose of 0.15 mg/kg administered orally; details: route oral; outline: as §2
Cooperia oncophora [12] = test: Anthelmintic efficacy against adult Cooperia oncopphora (C.o) in sheep at dose of 0.15 mg/kg administered orally; details: route oral; outline: as §2
Haemonchus contortus [13] = test: Anthelmintic efficacy against adult Haemonchus contortus (H.c) in sheep at dose of 0.15 mg/kg administered orally; details: route oral; outline: as §2
[14] = test system: Teladorsagia circumcincta; test: Anthelmintic efficacy against immature (EL4) Ostertagia circumcincta (O. c) in sheep at dose of 0.15 mg/kg administered orally; 20-59%
[15] = test system: Trichostrongylus colubriformis; test: Anthelmintic efficacy against Trichostrongylus colubriformis (T.c) in sheep at dose of 0.25 mg/kg administered orally; details: route oral; outline: as §2
Cooperia oncophora [16] = test: Anthelmintic efficacy against adult Cooperia oncopphora (C.o) in sheep at dose of 0.25 mg/kg administered orally; details: route oral; outline: as §2
[17] = test system: Oesophagostomum columbianum; test: Anthelmintic efficacy against Oseophagostomum columbianum (Oe. c) in sheep at dose of 0.15 mg/kg administered orally; details: route oral; outline: as §2
Trichostrongylus axei [18] = test: Anthelmintic efficacy against Trichostrongylus axei (T.a) in sheep at dose of 0.15 mg/kg administered orally; details: route oral; outline: as §2
[19] = test system: Trichostrongylus colubriformis; test: Anthelmintic efficacy against Trichostrongylus colubriformis (T.c) in sheep at dose of 0.15 mg/kg administered orally; details: route oral; outline: as §2
[20] = test system: Teladorsagia circumcincta; test: Anthelmintic efficacy against adult Ostertagia circumcincta (O. c) in sheep at dose of 0.25 mg/kg administered orally; details: route oral; outline: as §2
Trichostrongylus axei [21] = test: Anthelmintic efficacy against Trichostrongylus axei (T.a) in sheep at dose of 0.1 mg/kg administered orally; details: route oral; outline: as §2
[22] = test system: Oesophagostomum columbianum; test: Anthelmintic efficacy against Oseophagostomum columbianum (Oe. c) in sheep at dose of 0.05 mg/kg administered orally; details: route oral
Outline: (§3)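 Lambs were experimentally infected with mixed gastrointestinal nematodes: Haemonchus contortus, Ostertagia circumcincta, Trichostrongylus axei, T. colubriformis, Cooperia oncophora and Oesophagostomum columbianum. Dosing was oral, in mg/kg, with 3 sheep per dose group. An untreated infected group of 6 sheep served as reference, with worm burdens given as the geometric mean per lamb. Immature (EL4) and adult worms were scored separately.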

Cooperia oncophora [23] = test: Anthelmintic efficacy against immature (EL4) Cooperia oncopphora (C.o) in sheep at dose of 0.025 mg/kg administered orally; 0-19%; outline: as §3
[24] = test system: Teladorsagia circumcincta; test: Anthelmintic efficacy against immature (EL4) Ostertagia circumcincta (O. c) in sheep at dose of 0.05 mg/kg administered orally; details: route oral; outline: as §3
Cooperia oncophora [25] = test: Anthelmintic efficacy against adult Cooperia oncopphora (C.o) in sheep at dose of 0.05 mg/kg administered orally; details: route oral; outline: as §3
Trichostrongylus axei [26] = test: Anthelmintic efficacy against Trichostrongylus axei (T.a) in sheep at dose of 0.05 mg/kg administered orally; details: route oral; outline: as §3
[27] = test system: Teladorsagia circumcincta; test: Anthelmintic efficacy against immature (EL4) Ostertagia circumcincta (O. c) in sheep at dose of 0.1 mg/kg administered orally; details: route oral; outline: as §3
Cooperia oncophora [28] = test: Anthelmintic efficacy against adult Cooperia oncopphora (C.o) in sheep at dose of 0.1 mg/kg administered orally; details: route oral; outline: as §3
Cooperia oncophora [29] = test: Anthelmintic efficacy against adult Cooperia oncopphora (C.o) in sheep at dose of 0.025 mg/kg administered orally; 20-59%; outline: as §3
Cooperia oncophora [30] = test: Anthelmintic efficacy against immature (EL4) Cooperia oncopphora (C.o) in sheep at dose of 0.05 mg/kg administered orally; details: route oral; outline: as §3
Cooperia oncophora [31] = test: Anthelmintic efficacy against immature (EL4) Cooperia oncopphora (C.o) in sheep at dose of 0.1 mg/kg administered orally; details: route oral; outline: as §3
[32] = test system: Trichostrongylus colubriformis; test: Anthelmintic efficacy against Trichostrongylus colubriformis (T.c) in sheep at dose of 0.025 mg/kg administered orally; 60-89%; outline: as §3
Haemonchus contortus [33] = test: Anthelmintic efficacy against immature (EL4) Haemonchus contortus (H.c) in sheep at dose of 0.025 mg/kg administered orally; details: route oral; outline: as §3
[34] = test system: Oesophagostomum columbianum; test: Anthelmintic efficacy against Oseophagostomum columbianum (Oe. c) in sheep at dose of 0.1 mg/kg administered orally; details: route oral; outline: as §2
[35] = test system: Oesophagostomum columbianum; test: Anthelmintic efficacy against Oseophagostomum columbianum (Oe. c) in sheep at dose of 0.025 mg/kg administered orally; details: route oral; outline: as §3
[36] = test system: Teladorsagia circumcincta; test: Anthelmintic efficacy against […] (EL4) Ostertagia circumcincta (O. c) in sheep at dose of 0.025 mg/kg administered orally; 60-89%; outline: as §3
[37] = test system: Teladorsagia circumcincta; test: Anthelmintic efficacy against adult Ostertagia circumcincta (O. c) in sheep at dose of 0.1 mg/kg administered orally; details: route oral; outline: as §2
Trichostrongylus axei [38] = test: Anthelmintic efficacy against Trichostrongylus axei (T.a) in sheep at dose of 0.025 mg/kg administered orally; 60-89%; outline: as §3
Haemonchus contortus [39] = test: Anthelmintic efficacy against adult Haemonchus contortus (H.c) in sheep at dose of 0.025 mg/kg administered orally; details: route oral; outline: as §3
[40] = test system: Teladorsagia circumcincta; test: Anthelmintic efficacy against immature (EL4) Ostertagia circumcincta (O. c) in sheep at dose of 0.025 mg/kg administered orally; 20-59%; outline: as §3
Haemonchus contortus [41] = test: Anthelmintic efficacy against adult Haemonchus contortus (H.c) in sheep at dose of 0.1 mg/kg administered orally; details: route oral; outline: as §2
Haemonchus contortus [42] = test: Anthelmintic efficacy against immature (EL4) Haemonchus contortus (H.c) in sheep at dose of 0.1 mg/kg administered orally; details: route oral; outline: as §3
Haemonchus contortus [43] = test: Anthelmintic efficacy against immature (EL4) Haemonchus contortus (H.c) in sheep at dose of 0.05 mg/kg administered orally; details: route oral; outline: as §3
[44] = test system: Trichostrongylus colubriformis; test: Anthelmintic efficacy against Trichostrongylus colubriformis (T.c) in sheep at dose of 0.05 mg/kg administered orally; details: route oral; outline: as §3
[45] = test system: Teladorsagia circumcincta; test: Anthelmintic efficacy against adult Ostertagia circumcincta (O. c) in sheep at dose of 0.05 mg/kg administered orally; details: route oral; outline: as §3
[46] = test system: Trichostrongylus colubriformis; test: Anthelmintic efficacy against Trichostrongylus colubriformis (T.c) in sheep at dose of 0.1 mg/kg administered orally; details: route oral; outline: as §3
Haemonchus contortus [47] = test: Anthelmintic efficacy against adult Haemonchus contortus (H.c) in sheep at dose of 0.05 mg/kg administered orally; details: route oral; outline: as §3

Structure (SMILES): CC[C@H](C)[C@H]1O[C@]2(C=C[C@@H]1C)C[C@@H]1C[C@@H](C/C=C(\C)[C@@H](O[C@H]3C[C@@H](OC)[C@@H](O[C@H]4C[C@@H](OC)[C@@H](OC(=O)CCC(=O)O)[C@H](C)O4)[C@H](C)O3)[C@@H](C)/C=C/C=C3\CO[C@@H]4[C@H](O)C(C)=C[C@@H](C(=O)O1)[C@]34O)O2
- Efficacy [1]: >90%
- Efficacy (Cooperia curticei [2]): >90%
- Efficacy (Trichostrongylus axei [3]): 60%
- Efficacy [4]: >90%
- Efficacy (Haemonchus contortus [5]): >90%
- Dose [6]: 0.03 mg/kg
- Efficacy (Cooperia curticei [7]): >90%

Structure (SMILES): CC[C@H](C)[C@H]1O[C@]2(C=C[C@@H]1C)C[C@@H]1C[C@@H](C/C=C(\C)[C@@H](O[C@H]3C[C@@H](OC)[C@@H](O[C@H]4C[C@@H](OC)[C@@H](OC(C)=O)[C@H](C)O4)[C@H](C)O3)[C@@H](C)/C=C/C=C3\CO[C@@H]4[C@H](OC(C)=O)C(C)=C[C@@H](C(=O)O1)[C@]34O)O2
- Efficacy (Haemonchus contortus [8]): >90%
- Efficacy (Trichostrongylus axei [9]): >90%
- Efficacy [10]: >90%
- Efficacy [11]: >90%
- Efficacy (Cooperia oncophora [12]): >90%
- Efficacy (Haemonchus contortus [13]): >90%
- Efficacy [14]: 20%
- Efficacy [15]: >90%
- Efficacy (Cooperia oncophora [16]): >90%
- Dose [6]: 0.25 mg/kg
- Efficacy [17]: >90%
- Efficacy (Trichostrongylus axei [18]): >90%
- Efficacy [19]: >90%
- Efficacy [20]: >90%

Structure (SMILES): CC[C@H](C)[C@H]1O[C@]2(C=C[C@@H]1C)C[C@@H]1C[C@@H](C/C=C(\C)[C@@H](O[C@H]3C[C@H](OC)[C@@H](O[C@H]4C[C@H](OC)[C@@H](O)[C@H](C)O4)[C@H](C)O3)[C@@H](C)/C=C/C=C3\CO[C@@H]4[C@H](O)C(C)=C[C@@H](C(=O)O1)[C@]34O)O2 [ABAMECTIN COMPONENT B1A]
- Efficacy (Trichostrongylus axei [21]): >90%
- Efficacy [22]: >90%
- Efficacy (Cooperia oncophora [23]): 0%
- Efficacy [24]: >90%
- Efficacy (Cooperia oncophora [25]): >90%
- Efficacy (Trichostrongylus axei [26]): >90%
- Efficacy [27]: >90%
- Efficacy (Cooperia oncophora [28]): >90%
- Efficacy (Cooperia oncophora [29]): 20%
- Efficacy (Cooperia oncophora [30]): >90%
- Efficacy (Cooperia oncophora [31]): >90%
- Efficacy [32]: 60%
- Efficacy (Haemonchus contortus [33]): >90%
- Efficacy [34]: >90%
- Efficacy [35]: >90%
- Efficacy [36]: 60%
- Efficacy [37]: >90%
- Efficacy (Trichostrongylus axei [38]): 60%
- Efficacy (Haemonchus contortus [39]): >90%
- Efficacy [40]: 20%
- Efficacy (Haemonchus contortus [41]): >90%
- Efficacy (Haemonchus contortus [42]): >90%
- Efficacy (Haemonchus contortus [43]): >90%
- Efficacy [44]: >90%
- Efficacy [45]: >90%
- Efficacy [46]: >90%
- Dose [6]: 0.025 mg/kg
- Efficacy (Haemonchus contortus [47]): >90%
